B1: pSwi6^S18/24A: phospho-mutant protein, S18 and S24 mutated to alanines, co-expressed with CKII (protein)
chain: MKKGGVRSYRRSSTSKRAVIDDDAEPELPSMTKEAIASHKADSGSSDNEVESDHESKSSSKKLKENAKEEEGGEEEEEDEYVVEKVLKHRMARKGGGYEYLLKWEGYDDPSDNTWSSEADCSGCKQLIEAYWNEHGGRPEPSKRKRTARPKKPEAKEPSPKSRKTDEDKHDKDSNEKIEDVNEKTIKFADKSQEEFNENGPPSGQPNGHIESDNESKSPSQKESNESEDIQIAETPSNVTPKKKPSPEVPKLPDNRELTVKQVENYDSWEDLVSSIDTIERKDDGTLEIYLTWKNGAISHHPSTITNKKCPQKMLQFYESHLTFRENE
modifications: left off: 6xHis, N-terminal, cleaved

How the values were obtained:
[1] = tested on: H3K9 methylation states; conditions: faster than H3K9me2 to me3; ref Al-Sady et al. 2013; cited from earlier work
[2] = tested on: Clr4 (H3K9me2 mononucleosome substrate); assay: Single turnover H3K9me2 to H3K9me3 conversion by Clr4; type: biochemical, S. pombe; conditions: 5 μM Clr4, 1 mM SAM, 500 nM H3K9me2 nucleosomes, 25°C
Method in brief: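 Purified Clr4 (5 μM) was preincubated for 5 min at 25°C with 1 mM SAM and varying Swi6 concentrations (unphosphorylated or phosphorylated). Reactions were started by adding commercial H3K9me2 nucleosomes to 500 nM. Timepoints were stopped by boiling in Laemmli buffer, run on 18% SDS-PAGE and blotted for H3K9me3 and H4. Signals were quantified against H3K9me3 nucleosome standard curves and fitted to a single exponential rise.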

[3] = tested on: H3Kc9me3 mononucleosomes; assay: Fluorescence polarization, H3Kc9me3; type: binding; conditions: Figure 7C, SFigure 10D
[4] = tested on: H3K9me0 mononucleosomes; assay: Fluorescence polarization, H3K9me0 mononucleosome; type: binding; conditions: Figure 7C, SFigure 10D
Method in brief: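 Reconstituted H3K9me0 mononucleosomes on fluorescein-labelled 601 DNA were fixed at 25 nM. Purified Swi6, either unphosphorylated or co-expressed with casein kinase II catalytic subunits, was titrated at 0–200 μM. Fluorescence polarization was read at ex 485 / em 528 nm and fitted to a Kd equation.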

[5] = tested on: Swi6 oligomerization; assay: Glutaraldehyde crosslinking western, oligomerization; type: biochemical; conditions: 0.01% glutaraldehyde, 2 h, room temperature; compared to pSwi6; Figure 7B
Method in brief: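 Purified Swi6 in storage buffer (25 mM HEPES pH 7.5, 100 mM KCl, 10% glycerol, 10 mM βME) was tested at various protein concentrations. It was crosslinked with 0.01% glutaraldehyde for 2 h at room temperature, then quenched with 50 mM Tris pH 7.4. Samples were diluted to 4.2 μM, run on 4–12% Tris-glycine gradient gels and analysed by western blot with fluorescent detection.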

Molecule | rate of H3K9me0 to me1 and me1 to me2 conversion relative to me2 to me3 [1] [X] | effect on conversion of H3K9me2 to H3K9me3 by Clr4 [2] | increase in affinity towards H3Kc9me3 nucleosome versus pSwi6 [3] [X] | increase in affinity towards H3K9me0 nucleosome versus pSwi6 [4] [X] | propensity to oligomerize [5]
Clr4: H3K9 methylase of S. pombe | 10 | – | – | – | –
B1 | – | decrease in tri-methylation | 2.6 | 4.5 | strongly decreased propensity to oligomerize
